Experimental data: ChEMBL document CHEMBL4513216, “Probing the Open Global Health Chemical Diversity Library for Multistage-Active Starting Points for Next-Generation Antimalarials” (ACS Infect Dis, 2020)

Assay: Toxicity liver stage against HepG2, at 10uM
Type: cell-based
Design: test concentration 10 uM, cell line HepG2-A16-CD81EGFP
Conditions: human, HepG2-A16-CD81EGFP cells; read-out: INHIBITION
Summary of the method: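 Uninfected HepG2-A16-CD81EGFP cells, 3 × 10^3 per well, 1536-well, plated on prespotted compound at 10 μM final, parasite-free screening media added to match infected plates; puromycin 10 μM positive, DMSO 0.5% negative; run in parallel with 48 h PbLuc assay at 37 °C, 5% CO2; viability by CellTiter-Glo luminescence, normalized to controls.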

| Structure (SMILES) | cytotoxicity at 10 µM [%] |
| --- | --- |
| CSc1ccc(C(=O)C2CCCN(C(=O)CCCn3cncn3)C2)cc1 (centres undefined) | 6.26 |
| CSc1ccc(C(=O)C2CCCN(C(=O)CCn3cncn3)C2)cc1 (centres undefined) | -12.2 |
| COc1cc(C)c2c(c1C)C[C@H]([C@H](C)C(=O)O)CC2 | -0.95 |
| O=C(NC[C@H]1C[C@@H]2CCN1C[C@@H]2CN1CCOCC1)Nc1ccccc1 | 5.96 |
| COCC(=O)N[C@H](C)c1onc(-c2ccc(Cl)cc2)c1C(=O)O | -5.61 |
| COC(=O)[C@@H]1Cc2ncn(C)c2CN1S(=O)(=O)c1ccc(Cl)cc1 | 4.67 |
| N#Cc1ccc(CN2C[C@@H]3OCC(=O)N[C@@H]3C2)cc1 | -3.01 |
| CCOC(=O)COC1CCN(C(C)=O)CC(=O)N(C)c2ccccc21 (centres undefined) | 7.45 |
| COCCNC(=O)c1cc(-n2cccc2)ccc1Cl | -3.45 |
| CC(C)[C@H](NC(=O)N1CCN(c2ccc(Cl)cc2)CC1)C(=O)NC1CC1 | -7.39 |
| CN1C(=O)C(C)(C)COc2cc(NS(=O)(=O)c3ccccc3F)ccc21 | -5.08 |
| CCCS(=O)(=O)c1ccc(N2CCN(c3ccccn3)CC2)nn1 | -82.5 |
| O=C(Nc1cccnc1)c1noc2c1CN(S(=O)(=O)C1CC1)CC2 | 7.06 |
| CS(=O)(=O)N1CCN(c2ccc3ccc(C(=O)NC4CC4)cn23)CC1 | -0.39 |
| Cc1cccc(CN2C(=O)CCC23CCN(Cc2ccoc2)CC3)n1 | 2.82 |
| CN1CCN(C[C@H]2OC[C@@H]3CCN(Cc4ccsc4)C[C@@H]32)CC1 | -2.19 |
| CCN1C(=O)[C@]2(CC[C@@H]3CN(C(=O)Nc4ccc(F)cc4)C[C@@H]32)N=C1C | 3.22 |
| COCCN1CC[C@]2(CN(C(=O)c3cccs3)C[C@H]2C)C1=O | 3.47 |
| CO[C@H]1CO[C@@]2(CCCN(C(=O)C3=CCCCC3)C2)C1 | -9.95 |
| CCN(C)c1ncnc2c1CCN(C(=O)c1ccno1)CC2 | -10 |
| CC(C)c1cc(C(=O)N2CCC3(CCc4ccccc4C(=O)N3)C2)on1 (centres undefined) | 2.53 |
| Cn1cccc1CNCC1CCCn2cc(C(C)(C)C)nc21 (centres undefined) | -19.8 |
| CCN(C(=O)Cc1ccc(NCc2ncc[nH]2)cc1)c1ccccc1 | 6.43 |
| Cc1cc(C(NC(=O)CNS(C)(=O)=O)C(C)C)c(C)s1 (centres undefined) | 5.2 |
| CC(C)c1noc(CCC(=O)N2CCN(C)CC2c2ccccc2)n1 (centres undefined) | -5.3 |
| Cn1cc(N2CCC(NC(=O)c3c(F)cccc3Cl)C2=O)cn1 (centres undefined) | 0.91 |
| Cc1ccc(C(=O)N2CCCC(CNS(=O)(=O)C(C)C)C2)cc1 (centres undefined) | -1.42 |

| Structure (SMILES) | cytotoxicity at 10 µM [%] |
| --- | --- |
| NC(=O)c1ccc(OCC(=O)NC2CCc3c(F)cccc32)cc1 (centres undefined) | 14.4 |
| CC(C)(C)NS(=O)(=O)c1ccccc1CNCc1ccccc1 | 5.74 |
| CCN1CCN(C(=O)C(C)N2CCc3cncnc3C2)CC1 (centres undefined) | -10.9 |
| Cc1cc(SC(C)(C)C)ccc1NC(=O)CNC(N)=O | 7.94 |
| CCCNC(=O)CCC(=O)N1CCC(c2n[nH]c(C3CC3)n2)CC1 | -3.82 |
| CNC(=O)COc1cccc(CNCc2c(C)noc2C)c1 | -10.3 |
| COc1ccccc1OCC(=O)N1CCN(Cc2noc(C)n2)CC1 | 3.82 |
| Cc1ccc(C2CSCCN2C(=O)c2ccsc2)o1 (centres undefined) | 1.68 |
| Cc1nc(CN2C[C@@H]3CN(C(=O)c4ccncc4)C[C@@H]3C2)cs1 | -108 |
| COCC(=O)NCc1cc(=O)n2c(n1)CN(Cc1ccncc1)CCC2 | -99.9 |
| CNC(=O)N1CC[C@@H]2CN(Cc3cccnc3)S(=O)(=O)[C@@H]2CC1 | 4.4 |
| O=C(O)C(c1ccc2c(c1)OCO2)N1CCC(O)(c2cccnc2)CC1 (centres undefined) | 19.7 |
| CCCN1CCC(CC(=O)NCc2cc(C)nn2C)CC1 | -12.4 |
| CCc1ncc(C(=O)NCCN2CCNC2=O)cn1 | 0.069 |
| CCc1ccc(S(=O)(=O)N2CC[C@@](O)(CCOC)[C@H](C)C2)cc1 | 6.8 |
| CC(=O)CN1CCC2(CC1)c1ccccc1[C@@H](N1CCSCC1)[C@@H]2O | -27.1 |
| CN(C)C(=O)c1cccnc1-c1ccc2c(c1)OCO2 | 1.58 |
| CN(Cc1ccccc1)c1ncccc1CNC1CCC1 | 13.5 |
| Cc1nc2ccc(C(=O)N3CCN(CCO)[C@@H]4CS(=O)(=O)C[C@@H]43)cc2o1 | -1.32 |
| O=C(NCCc1ccncc1)c1cccc(S(=O)(=O)NC2CCOC2)c1 (centres undefined) | 4.93 |
| CSCCC(=O)N1C[C@@H](C)[C@](O)(C(C)C)C1 | 0.68 |
| CC(C)(C)c1oc(C(N)=O)cc1CN1CCOC(C(F)(F)F)C1 (centres undefined) | -4.81 |
| CCC(Nc1nccc(C2CCCC2)n1)c1ccccn1 (centres undefined) | -126 |
| CN1CCN(C(=O)c2cccc(CN3CCOCC3)c2)CC1 | 2.46 |
| COc1cccc(OC)c1OCCn1c(C)c(C)oc1=O | 9.61 |
| CCS(=O)(=O)N1CCC(c2nnc(CN3CCCC3)n2C2CC2)CC1 | 14.9 |
| COc1ccc(C(=O)Nc2cc(CC(C)C)nn2C)cc1 | -10.6 |

| Structure (SMILES) | cytotoxicity at 10 µM [%] |
| --- | --- |
| Cc1cnn(C2CN(CC(=O)NCCc3ccsc3)C2)c1 | -3.86 |
| Cc1nc(C2CCCN2Cc2ccc(S(=O)(=O)N(C)C)o2)no1 (centres undefined) | -2.53 |
| Cc1ccc(OCCN2CCN(Cc3cnn(CCO)c3)CC2)cc1 | -2.4 |
| COc1cc(C(=O)NS(=O)(=O)c2cccc(C#N)c2)cc(OC)c1C | -5.02 |
| Cc1cnn(C2CCCN(C(=O)c3cn4ccccc4n3)C2)c1 (centres undefined) | -6.35 |
| CC(C)c1nc(C2CCCN2Cc2ccccc2C#N)no1 (centres undefined) | -7.62 |
| O=C(CS(=O)(=O)CC1CCCCC1)NC1CCCCNC1=O (centres undefined) | -10.6 |
| CNC(=O)CCCNCc1c(C(C)C)nn(C)c1N(C)C | -12.7 |
| CCOc1ncccc1NC(=O)N1CCCCCC1 | -6.36 |
| CC(=O)N(Cc1ncc(C(C)C)o1)C1CCN(Cc2ncc[nH]2)C1 (centres undefined) | -6.02 |
| Cc1nc(C)n(C2CCCN(C(=O)c3ccc(NC4CC4)nc3)C2)n1 (centres undefined) | -3.36 |
| Cc1oc(C)c(C(=O)NCc2ccccn2)c1C | -0.729 |
| Cc1nnc2n1CCN(C(=O)c1cc(Cl)c[nH]1)C2 | -5.87 |
| CCc1nnc2n1CCN(C(=O)Cc1csc(-c3ccco3)n1)C2 | -8.7 |
| CCc1nnc2n1CCN(C(=O)c1ccc(C(F)(F)F)nc1C)C2 | -7.28 |
| CCc1nc(CN(CC(N)=O)C(C)C)cs1 | -8.62 |
| CCc1n[nH]c(C2CN(C(=O)c3cnns3)CCO2)n1 (centres undefined) | -3.43 |
| Cc1cnn(CC2CCCN2C(=O)c2cccc(-n3cnnn3)c2)c1 (centres undefined) | -4.3 |
| COc1cccc(N2C(=O)CC3(CCNCC3)C2=O)c1 | 2.67 |
| c1cncc(-c2noc(C3CN(Cc4cccs4)C3)n2)c1 | -6.87 |
| Cn1cc(N2C(=O)CC[C@@H]3[C@H]2CCN3Cc2nccs2)cn1 | 8.62 |
| c1ccc(CO[C@H]2CC[C@H]3[C@H]2OCCN3Cc2nccs2)nc1 | 5.83 |
| COCCN1C[C@@H]2[C@@H](OC)CCN(Cc3ccco3)[C@@H]2C1 | 2.37 |
| Cc1cnc(N2CC3(CCN(C(=O)c4cccnc4)C3)C2)nc1 | 2.55 |
| O=C(CCn1cncn1)N1C[C@@H]2CC[C@H]1CN(Cc1ccncc1)C2 | 9.53 |
